Compound activity from PubChem BioAssay.
MC4R barr agon – human MC4R agonism via beta-arrestin; U2OS MC4R beta-arrestin complementation, luminescence; percent of melanotan II response, DMSO zero; AID 540308; 0.98% of 360,000 active; activation, % at 8.9 µM; P32245;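 active = activation above a per-plate cutoff, the mean activation of sample wells on that plate plus 3 SD, cut at about 8% in these data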
m5-HT2A agonist – agonists of mouse serotonin 5-HT2A receptor (HTR2A); P35363; CHO-K1 mHTR2A beta-arrestin complementation, luminescence; percent of 30 µM serotonin response; activation, % at 7.6 µM; 0.66% of 360,000 active;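 active = activation above a run cutoff, the mean activation of all tested compounds plus 3 SD, cut at about 14% in these data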;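 note: 0% = plate median of compound wells and 100% = 30 µM serotonin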
EBI2 antag – antagonists of human EBI2 receptor. P32249. EBI2 beta-arrestin recruitment, luminescence, 7a,25-OHC stimulated. inhibition, % at 5 µM. 0.81% of 360,000 active. AID 651636; in the data active = inhibition above about 38%;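 note: enzyme fragment complementation signal reports receptor beta-arrestin coupling in cells; 0% = agonist plus DMSO wells and 100% = wells without agonist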
Target sequence (P32249 whole entry, looked up, the tested form may be a part): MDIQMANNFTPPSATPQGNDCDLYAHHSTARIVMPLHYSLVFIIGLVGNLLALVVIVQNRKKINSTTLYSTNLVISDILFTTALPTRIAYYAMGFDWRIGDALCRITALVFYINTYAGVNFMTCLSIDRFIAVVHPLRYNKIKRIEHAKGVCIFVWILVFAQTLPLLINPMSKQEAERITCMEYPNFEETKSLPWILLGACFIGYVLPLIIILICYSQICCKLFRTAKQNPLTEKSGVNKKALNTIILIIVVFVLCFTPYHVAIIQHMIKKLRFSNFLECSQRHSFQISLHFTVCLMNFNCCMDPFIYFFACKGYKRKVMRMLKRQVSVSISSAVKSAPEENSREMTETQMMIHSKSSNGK
MC4R antagonist – blocks human MC4R cAMP signaling; P32245; MC4R-expressing cells, MTII-stimulated cAMP, LANCE TR-FRET; inhibition, % at 6.5 µM; 0.48% of 360,000 active; AID 540295;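 active = inhibition above its plate's cutoff, the mean of tested wells on that plate plus 3 SD, cut at about 29% in these data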;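 note: 0% = Melanotan II alone and 100% = Melanotan II plus saturating MCL0020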
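System: U2OS cells stably expressing human melanocortin 4 receptor (MC4R). Reagent: Melanotan II challenge after compound preincubation. Doses: 6.5 µM. Times: 30-min compound, 1-h challenge, 1-h detection, room temperature. Measured by: TR-FRET with Eu-cAMP and labeled anti-cAMP, 671 nm. Replicates: singlicate.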
EBI2 antag conf – confirmation of human EBI2 receptor antagonists | shares compounds with EBI2 antag | EBI2 beta-arrestin luminescence, 7a,25-OHC antagonism | inhibition, % at 5 µM | 29% of 2,400 active;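 active = inhibition of at least 50%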
EBI2 ag – counter-screen for EBI2 antagonists: EBI2 agonist activity. shares compounds with EBI2 antag. EBI2-expressing cells, agonist mode, luminescence, 60 min; 0% vehicle, 100% 7α,25-dihydroxycholesterol control. activation, % at 5 µM. 2,400 tested, under 10 active. AID 652000;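 active = activation of at least 50%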
bGal cs – inhibits E. coli beta-galactosidase, counter-screen for EBI2 antagonists; purified beta-galactosidase, luminescent Galacton Star, 15 min; inhibition, % at 5 µM; AID 652176; 1% of 2,400 active; shares compounds with EBI2 antag;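 active = replicate-average signal at least 3 plate SD below neutral wells, shown as high inhibition, flagging enzyme-inhibiting false positives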;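 note: 0% = DMSO wells with enzyme and 100% = wells lacking enzyme; higher means stronger loss of beta-gal luminescence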
An asterisk follows results filed as active. Only some compounds are listed: those with a hit (about 2.8% of all), similar ones and a draw of the others.

Results for CCN1CCN(C(=O)/C=C/c2ccc(OC)cc2)CC1 ?
MC4R barr agon: 0; m5-HT2A agonist: -4; EBI2 antag: 88*; MC4R antagonist: 4; EBI2 antag conf: 74*; EBI2 ag: 2; bGal cs: 7

How did CC[C@H]1c2[nH]c3ccccc3c2C[C@@H]2C(=O)N(c3ccc(F)cc3)C(=O)N21 do in these assays?
MC4R barr agon: 2; m5-HT2A agonist: 0; EBI2 antag: 49*; MC4R antagonist: 11; EBI2 antag conf: 10; EBI2 ag: 0; bGal cs: -10

How did O=C(c1ccc(NS(=O)(=O)c2ccc3[nH]c(=O)[nH]c3c2)cc1)N1CCCC(C(F)(F)F)C1 (configuration not stated) do in these assays?
MC4R barr agon: -3; m5-HT2A agonist: -8; EBI2 antag: 0; MC4R antagonist: -3

Results for Cc1ccc(Nc2nc(-c3cccnc3)cs2)cc1C ?
MC4R barr agon: 0; m5-HT2A agonist: 1; EBI2 antag: 49*; MC4R antagonist: 6; EBI2 antag conf: 56*; EBI2 ag: 2; bGal cs: 2

Results for CCC(C)c1ccccc1NC(=O)COC(=O)C1=NN(c2ccccc2)C(=O)CC1 (configuration not stated) ?
MC4R barr agon: -1; m5-HT2A agonist: -1; EBI2 antag: -1; MC4R antagonist: -1

Results for Cc1sc2ncnc(Nc3ccc(O)cc3)c2c1C ?
MC4R barr agon: -3; m5-HT2A agonist: -1; EBI2 antag: 5; MC4R antagonist: -12

Results for O=C(COc1cccc(Cl)c1)N/N=C\c1cc2ccccc2nc1Cl ?
MC4R barr agon: 9.0*; m5-HT2A agonist: -1; EBI2 antag: 53*; MC4R antagonist: 5; EBI2 antag conf: 42; EBI2 ag: -1; bGal cs: -10

Results for CCc1ccc(Nc2nnc(SCC(=O)c3c(N)n(C4CC4)c(=O)[nH]c3=O)s2)cc1 ?
MC4R barr agon: 2; m5-HT2A agonist: 4; EBI2 antag: 12; MC4R antagonist: 8

What do the screens show for `c1ccc(C2=Nn3c(nnc3-c3cc(-c4ccccc4)n[nH]3)SC2)cc1`?
MC4R barr agon: 1; m5-HT2A agonist: 5; EBI2 antag: -11; MC4R antagonist: -8

What do the screens show for `CCCCC[C@H](O)/C=C/C1C(=O)C=C[C@H]1C/C=C\CCCC(=O)OC` (some centres not stated)?
MC4R barr agon: -1; m5-HT2A agonist: 0; EBI2 antag: 2; MC4R antagonist: 25

What do the screens show for `CCOc1ccccc1OCCCC(=O)N1CCN(S(=O)(=O)c2cccc(F)c2)CC1`?
MC4R barr agon: -2; m5-HT2A agonist: 0; EBI2 antag: -4; MC4R antagonist: 0

How did O=[N+]([O-])C(=C1SCCS1)C(=C(Cl)Cl)N1CCCCC1 do in these assays?
MC4R barr agon: -2; m5-HT2A agonist: -3; EBI2 antag: 12; MC4R antagonist: 3

How did COc1ccc(CN2C(=O)C(CC(=O)NC(c3ccccc3)c3ccccc3)CC(C(=O)N(C(C)C)C(C)C)=C2C)cc1 (configuration not stated) do in these assays?
MC4R barr agon: 0; m5-HT2A agonist: -2; EBI2 antag: 18; MC4R antagonist: 6

Results for CCN(CC)S(=O)(=O)c1ccc2oc(C(=O)NC3CCCc4ccccc43)c(C)c2c1 (configuration not stated) ?
MC4R barr agon: 1; m5-HT2A agonist: -2; EBI2 antag: 43*; MC4R antagonist: 11; EBI2 antag conf: 10; EBI2 ag: -2; bGal cs: -12

How did COc1ccc(-c2cc(-c3nnc(COC(=O)C4CC4)o3)c3ccccc3n2)cc1OC do in these assays?
MC4R barr agon: 0; m5-HT2A agonist: -1; EBI2 antag: -3; MC4R antagonist: 12

Results for COc1cc(C(=O)NCCc2c[nH]c3ccccc23)ccc1OCc1c(C)noc1C ?
MC4R barr agon: 2; m5-HT2A agonist: -3; EBI2 antag: 61*; MC4R antagonist: 4; EBI2 antag conf: 49; EBI2 ag: 0; bGal cs: -19

What do the screens show for `Cc1ccc(SCC(=O)N2CCN(c3ccccn3)CC2)cc1`?
MC4R barr agon: 1; m5-HT2A agonist: 2; EBI2 antag: 73*; MC4R antagonist: 3; EBI2 antag conf: 50*; EBI2 ag: 3; bGal cs: 4

How did COc1ccc(/C=N/NC(=O)CC#N)cc1Oc1nc(Cl)ncc1F do in these assays?
MC4R barr agon: 0; m5-HT2A agonist: -3; EBI2 antag: -15; MC4R antagonist: 14
